Results reported in ChEMBL document CHEMBL1148990, “Effect of benzylic oxygen on the antioxidant activity of phenolic lignans” (J Nat Prod, 2005).
Activity calls are given as the source filed them. No cut-off for these calls is given here.

Key:
[1] = tested on: Radical scavenging activity; assay: Antioxidant activity assessed as DPPH radical scavenging activity; type: functional
In short: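 Test sample at 20 µM final mixed with DPPH (0.1 mM); stood 0.5 h at 25 °C, then absorbance read at 517 nm. Activity expressed as decrease of absorbance: DPPH blank minus (DPPH + sample) plus sample-only absorbance.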

[2] = Antioxidant activity assessed as AAPH radical scavenging activity after 3 hrs; type: functional
In short: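 Ethyl linoleate (50 mM) oxidized with AAPH (10 mM) in 0.3 M Tween 20/0.05 M phosphate buffer (pH 7.4) micelles; test sample 0.10 mM final (from DMSO stock). Incubation 37 °C, dark, with shaking, 3 h. Aliquot quenched into methanolic trolox; ethyl linoleate hydroperoxide quantified by reverse-phase HPLC at 234 nm from a peak-area calibration equation.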

Row | Compound | Activity [1] | Activity [2]
1 | COc1cc([C@@H](O)[C@H]2COC[C@@H]2[C@H](O)c2ccc(O)c(OC)c2)ccc1O | Active | Active
2 | COc1cc(C[C@H]2COC[C@@H]2[C@@H](O)c2ccc(O)c(OC)c2)ccc1O | Active | Active
3 | COc1cc(C(O)[C@H]2COC[C@@H]2[C@@H](O)c2ccc(O)c(OC)c2)ccc1O (single isomer, unassigned) | Active | Active
4 | COc1cc(C[C@H]2COC[C@@H]2Cc2ccc(O)c(OC)c2)ccc1O | Active | Active
5 | COc1cc(C[C@H]2COC(=O)[C@@H]2Cc2ccc(O)c(OC)c2)ccc1O | Active | Active
6 | COc1cc(C[C@H]2COC[C@@H]2[C@H](O)c2ccc(O)c(OC)c2)ccc1O | Active | Active
7 | COc1cc(C[C@H]2COC[C@@H]2C(=O)c2ccc(O)c(OC)c2)ccc1O | Active | Active
8 | COc1cc([C@@H]2c3cc(O)c(OC)cc3C[C@H]3COC[C@H]32)ccc1O | Active | Active
